{
  "source": "paper PMC3747510",
  "about": "(Scientific Reports, 2013)",
  "key": {"yeast cytosolic LeuRS": {"molecular_target": "T1, yeast cytosolic LeuRS (Saccharomyces cerevisiae, UniProt P26637)", "T1 sequence (P26637 1-1090)": "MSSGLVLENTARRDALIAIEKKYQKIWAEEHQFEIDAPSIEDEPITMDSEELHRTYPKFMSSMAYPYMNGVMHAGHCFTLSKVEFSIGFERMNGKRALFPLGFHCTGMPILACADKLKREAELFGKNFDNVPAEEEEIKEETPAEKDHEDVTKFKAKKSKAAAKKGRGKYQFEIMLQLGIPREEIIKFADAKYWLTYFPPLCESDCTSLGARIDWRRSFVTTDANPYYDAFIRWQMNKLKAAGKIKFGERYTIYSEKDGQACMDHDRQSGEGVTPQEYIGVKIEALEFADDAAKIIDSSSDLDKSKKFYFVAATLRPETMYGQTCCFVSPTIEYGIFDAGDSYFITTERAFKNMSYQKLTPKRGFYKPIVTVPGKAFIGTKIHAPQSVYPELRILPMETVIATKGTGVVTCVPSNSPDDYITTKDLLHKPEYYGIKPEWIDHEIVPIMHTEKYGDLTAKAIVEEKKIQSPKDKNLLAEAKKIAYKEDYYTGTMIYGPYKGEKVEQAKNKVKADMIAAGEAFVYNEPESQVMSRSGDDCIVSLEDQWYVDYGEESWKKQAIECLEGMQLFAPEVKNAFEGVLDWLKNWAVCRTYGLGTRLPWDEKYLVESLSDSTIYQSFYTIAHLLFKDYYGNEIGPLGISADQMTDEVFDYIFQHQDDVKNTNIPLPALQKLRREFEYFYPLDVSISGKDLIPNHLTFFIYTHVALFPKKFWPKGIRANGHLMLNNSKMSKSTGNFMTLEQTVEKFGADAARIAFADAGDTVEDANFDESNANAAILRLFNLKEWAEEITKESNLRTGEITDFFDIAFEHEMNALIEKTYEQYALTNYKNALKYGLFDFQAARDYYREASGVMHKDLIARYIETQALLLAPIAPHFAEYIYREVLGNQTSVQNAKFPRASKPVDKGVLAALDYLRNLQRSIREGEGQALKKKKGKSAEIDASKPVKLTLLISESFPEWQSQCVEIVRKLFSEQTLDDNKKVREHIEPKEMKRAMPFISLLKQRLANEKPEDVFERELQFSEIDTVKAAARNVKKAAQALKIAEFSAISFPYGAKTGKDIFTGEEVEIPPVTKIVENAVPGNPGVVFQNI", "assay": "Aminoacylation by yeast cytosolic LeuRS", "format": "biochemical", "settings": "100 μM ZCL039"}, "[1]": {"test_system": "E. coli strains containing pET30a-eclrs", "assay": "MIC upon overexpression of EcLeuRS", "format": "cell-based, Escherichia coli", "settings": "induced by IPTG", "summary_of_the_method": "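E. coli transformants carrying pET30a-eclrs, with the empty pET30a vector strain as control. Both were induced with 10 μM IPTG and tested by broth microdilution in Mueller Hinton broth (37°C, 24 h). MICs were read as the lowest concentration without visible growth and compared between the two strains.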"}, "SpLeuRS T252R": {"molecular_target": "T2, SpLeuRS T252R (Streptococcus pneumoniae serotype 4, UniProt Q97SS0, T252R)", "T2 sequence (Q97SS0 1-833 T252R)": "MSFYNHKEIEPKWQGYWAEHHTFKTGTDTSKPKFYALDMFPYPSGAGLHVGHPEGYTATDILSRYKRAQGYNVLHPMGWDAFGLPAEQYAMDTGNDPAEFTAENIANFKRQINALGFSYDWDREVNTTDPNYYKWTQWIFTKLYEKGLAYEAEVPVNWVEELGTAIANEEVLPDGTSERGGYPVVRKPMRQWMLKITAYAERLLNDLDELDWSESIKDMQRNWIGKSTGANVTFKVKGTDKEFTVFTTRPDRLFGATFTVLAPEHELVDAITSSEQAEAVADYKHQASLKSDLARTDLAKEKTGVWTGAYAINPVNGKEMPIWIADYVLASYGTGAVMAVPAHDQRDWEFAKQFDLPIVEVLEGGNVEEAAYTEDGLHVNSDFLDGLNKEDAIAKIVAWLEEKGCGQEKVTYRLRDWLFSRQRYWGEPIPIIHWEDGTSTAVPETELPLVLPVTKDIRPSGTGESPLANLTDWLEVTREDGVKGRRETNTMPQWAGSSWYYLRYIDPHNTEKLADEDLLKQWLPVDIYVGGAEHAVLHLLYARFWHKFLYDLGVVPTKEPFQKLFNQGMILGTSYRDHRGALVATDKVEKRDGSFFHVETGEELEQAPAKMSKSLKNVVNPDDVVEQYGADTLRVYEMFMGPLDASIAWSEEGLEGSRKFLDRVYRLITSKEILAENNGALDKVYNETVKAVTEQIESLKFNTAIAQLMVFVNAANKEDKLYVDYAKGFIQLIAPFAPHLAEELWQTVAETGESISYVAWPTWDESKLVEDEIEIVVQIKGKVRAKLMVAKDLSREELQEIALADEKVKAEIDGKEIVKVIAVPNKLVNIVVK", "assay": "Aminoacylation by SpLeuRS T252R mutant", "format": "biochemical", "settings": "50 μM ZCL039", "summary_of_the_method": "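Aminoacylation at 37°C, started with 4 mM ATP. Point mutants were made by site-directed mutagenesis. The MmLinker chimera has CP1 Lys226–Thr411 replaced by a nonapeptide. Means of three independent experiments.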"}, "E. coli": {"test_system": "E. coli", "assay": "Broth microdilution MIC, E. coli", "format": "cell-based", "settings": "Escherichia coli", "summary_of_the_method": "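Broth microdilution per CLSI M7-A7 in Mueller Hinton broth. About […] E. coli was exposed to serial test-compound dilutions for 24 h at 37°C. MIC was the lowest concentration suppressing visible growth. Ampicillin was used to monitor susceptibility.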"}},
  "note": "Where two headings read alike, the source gives them in different places.",
  "data": [
    {"molecule": "OB1OCc2ccc(C(O)c3ccccc3)cc21", "note": "(centres unmarked) [ZCL039, [6-(1-phenyl-1-hydroxylmethyl)]-1,3-dihydro-1-hydroxy-2,1-benzoxaborole]", "values": [
      {"measurement": "Activity against yeast cytosolic LeuRS aminoacylation", "setting": "yeast cytosolic LeuRS", "value": "little effect"},
      {"measurement": "Increase in the MIC, pET30a-eclrs vs pET30a", "setting": "[1]", "value": "over 4 fold"},
      {"measurement": "Effect on synthetic activity of T252R mutant", "setting": "SpLeuRS T252R", "value": "did not affect"},
      {"measurement": "MIC", "setting": "E. coli; 24 h, read-out: MIC, Bacteria, E. coli", "value": 60, "unit": "µg/mL"},
      {"measurement": "MIC", "setting": "E. coli; read-out: MIC, E. coli strains containing pET30a", "value": 60, "unit": "µg/mL"}
    ]}
  ]
}
